The text below walks through data of PubChem BioAssay AID623942 (The Scripps Research Institute Molecular Screening Center, 2012).

The structures appear in SMILES notation. pIC50: −log10 of the molar value. Calls of active or inactive are those of the source.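 Rule for the calls: active = IC50 at or below 50 µM; inactive = IC50 above 50 µM.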

In general, IC50 refers to the point on the concentration scale where inhibition reaches its midpoint. Usually pIC50 stands for the IC50 on a negative log10 scale, so that one unit is a factor of ten.

RecBCD enzyme subunit RecC (Escherichia coli (strain K12)) + RecBCD enzyme subunit RecB (Escherichia coli (strain K12)), sequence (P07648 whole entry, looked up, the tested form may be a part): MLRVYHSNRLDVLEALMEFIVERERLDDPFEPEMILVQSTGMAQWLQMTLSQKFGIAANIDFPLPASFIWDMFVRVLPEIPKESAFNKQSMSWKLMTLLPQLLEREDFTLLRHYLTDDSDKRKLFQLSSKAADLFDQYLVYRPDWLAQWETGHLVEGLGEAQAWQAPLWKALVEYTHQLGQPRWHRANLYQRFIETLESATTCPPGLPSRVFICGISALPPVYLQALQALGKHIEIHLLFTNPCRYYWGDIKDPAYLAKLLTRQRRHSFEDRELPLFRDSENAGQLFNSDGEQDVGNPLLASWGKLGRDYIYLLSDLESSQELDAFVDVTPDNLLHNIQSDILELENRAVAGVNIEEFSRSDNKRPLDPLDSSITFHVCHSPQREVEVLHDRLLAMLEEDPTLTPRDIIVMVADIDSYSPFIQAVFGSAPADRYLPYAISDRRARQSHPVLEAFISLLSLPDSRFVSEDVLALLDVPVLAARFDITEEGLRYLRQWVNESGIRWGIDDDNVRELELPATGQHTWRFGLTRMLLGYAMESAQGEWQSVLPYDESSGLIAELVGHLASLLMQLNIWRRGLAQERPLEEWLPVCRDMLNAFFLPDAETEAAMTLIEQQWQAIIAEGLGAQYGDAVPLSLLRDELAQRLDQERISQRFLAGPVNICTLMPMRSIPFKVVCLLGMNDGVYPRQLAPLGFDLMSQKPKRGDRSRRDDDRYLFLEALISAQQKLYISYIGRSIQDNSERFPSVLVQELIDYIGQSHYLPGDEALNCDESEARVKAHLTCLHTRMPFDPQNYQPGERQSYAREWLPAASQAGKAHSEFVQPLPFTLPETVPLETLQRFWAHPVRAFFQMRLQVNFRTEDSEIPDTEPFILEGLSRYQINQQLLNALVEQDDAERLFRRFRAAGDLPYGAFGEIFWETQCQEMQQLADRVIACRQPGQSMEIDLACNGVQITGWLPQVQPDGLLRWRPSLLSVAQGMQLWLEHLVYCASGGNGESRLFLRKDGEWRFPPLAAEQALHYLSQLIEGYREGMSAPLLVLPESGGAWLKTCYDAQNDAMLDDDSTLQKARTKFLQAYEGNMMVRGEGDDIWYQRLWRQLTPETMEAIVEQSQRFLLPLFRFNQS
RecBCD enzyme subunit RecC (Escherichia coli (strain K12)) + RecBCD enzyme subunit RecB (Escherichia coli (strain K12)), sequence (P08394 whole entry, looked up, the tested form may be a part): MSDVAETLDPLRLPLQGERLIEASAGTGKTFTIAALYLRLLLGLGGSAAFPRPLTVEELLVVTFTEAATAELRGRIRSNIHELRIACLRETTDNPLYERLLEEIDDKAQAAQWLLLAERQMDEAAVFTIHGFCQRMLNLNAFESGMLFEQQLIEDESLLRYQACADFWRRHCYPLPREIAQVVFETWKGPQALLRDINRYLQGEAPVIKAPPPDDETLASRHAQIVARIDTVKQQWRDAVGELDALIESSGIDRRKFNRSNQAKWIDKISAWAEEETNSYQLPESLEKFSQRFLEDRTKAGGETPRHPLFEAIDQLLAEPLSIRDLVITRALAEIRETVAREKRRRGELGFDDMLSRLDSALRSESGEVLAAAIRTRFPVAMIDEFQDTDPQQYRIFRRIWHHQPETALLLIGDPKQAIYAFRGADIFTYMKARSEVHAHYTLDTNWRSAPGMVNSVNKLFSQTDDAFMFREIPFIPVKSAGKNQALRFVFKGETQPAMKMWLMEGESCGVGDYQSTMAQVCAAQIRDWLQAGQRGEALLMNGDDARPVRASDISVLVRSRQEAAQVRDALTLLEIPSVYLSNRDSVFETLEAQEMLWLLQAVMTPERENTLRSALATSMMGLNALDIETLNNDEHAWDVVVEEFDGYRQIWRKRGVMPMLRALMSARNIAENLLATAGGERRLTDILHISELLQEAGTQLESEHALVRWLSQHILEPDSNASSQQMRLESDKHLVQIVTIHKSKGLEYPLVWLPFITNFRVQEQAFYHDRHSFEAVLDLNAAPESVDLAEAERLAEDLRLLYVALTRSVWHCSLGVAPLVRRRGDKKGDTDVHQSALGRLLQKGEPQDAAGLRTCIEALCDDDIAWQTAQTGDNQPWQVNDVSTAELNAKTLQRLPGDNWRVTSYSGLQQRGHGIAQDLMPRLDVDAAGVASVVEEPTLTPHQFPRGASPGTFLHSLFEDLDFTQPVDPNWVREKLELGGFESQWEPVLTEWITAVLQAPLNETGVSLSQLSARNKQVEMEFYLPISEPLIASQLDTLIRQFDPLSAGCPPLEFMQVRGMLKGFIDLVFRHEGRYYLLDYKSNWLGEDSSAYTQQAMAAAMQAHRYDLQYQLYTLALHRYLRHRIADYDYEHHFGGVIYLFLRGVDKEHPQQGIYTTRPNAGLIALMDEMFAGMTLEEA

This assay concerns the target RecBCD enzyme subunit RecC (Escherichia coli (strain K12)) + RecBCD enzyme subunit RecB (Escherichia coli (strain K12)) (UniProt P07648+P08394). In words: RecBCD helicase and Chi cutting inhibitors, dose response, counter-screen for AddAB inhibitor project, biochemical, radioactive gel readout (AID 623942). Conditions: purified RecBCD, Chi cutting/unwinding. In outline:
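Test system – purified E. coli RecBCD · Quantity – 0.15 nM RecBCD · Reagent – 0.1 nM labeled Chi+F DNA plus 5 mM ATP · Timing – 1 min at 37 °C · Signal – gel autoradiography of 32P-labeled DNA products · Evaluation – IC50 from loss of 1.46 kb Chi-cut fragment versus DMSO · Benchmarks – DMSO control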
In general terms: The purpose of a counterscreen is to sort out artefacts and off-target activity.
In the case of `O=C(NCc1cccnc1)c1ccc([N+](=O)[O-])o1`, the IC50 is > 500 µM (inactive).
As to `CCn1cc(C(=O)O)c(=O)c2cc(F)c(N3CCN(C(=S)Nc4cccc(C(F)(F)F)c4)CC3)cc21`, the pIC50 was 6.22.
Turning to `NC(=O)c1ccsc1NC(=O)COC(=O)c1ccc([N+](=O)[O-])o1`, the IC50 entry is “inactive”.
With `CCn1cc(C(=O)O)c(=O)c2cc(F)c(N3CCN(C(=S)Nc4ccccc4C(F)(F)F)CC3)cc21`, the pIC50 is 4.70.
For `O=C(Nc1ccc(N2CCOCC2)cc1)c1ccc([N+](=O)[O-])o1`, the IC50 result was “inactive”.
`CC(=O)Nc1ccc2nc(NC(=O)c3ccc([N+](=O)[O-])o3)sc2c1`: the IC50 was > 500 µM (inactive).
Turning to `O=C(OCC(=O)c1cccs1)c1ccc([N+](=O)[O-])o1`, the IC50 is > 500 µM (inactive).
Consider `O=C(Nc1cccc(NC(=O)c2ccccc2Cl)c1)c1ccc([N+](=O)[O-])o1`, for which the pIC50 is 4.70.
Turning to `C=CCn1c(Sc2ncc([N+](=O)[O-])s2)n[nH]c1=O`, the IC50 was > 500 µM (inactive).
For the compound `Cc1ccc2nc(/C(C#N)=C\c3ccc([N+](=O)[O-])o3)[nH]c2c1`, the negative logarithm of the IC50 (pIC50) is 4.42.
For `CCn1cc(C(=O)O)c(=O)c2cnc(N3CCN(C(=S)Nc4ccccc4C(F)(F)F)CC3)nc21`, the negative logarithm of the IC50 (pIC50) is 5.00.
For the compound `O=C(Nc1ncccn1)c1ccc([N+](=O)[O-])o1`, the pIC50 is 4.31.
For the compound `N#Cc1c(NC(=O)c2ccc([N+](=O)[O-])o2)sc2c1CCC2`, the pIC50 is 4.70.
For `CCn1cc(C(=O)O)c(=O)c2cnc(N3CCN(C(=S)Nc4cccc(C(F)(F)F)c4)CC3)nc21`, the negative logarithm of the IC50 (pIC50) is 6.22.
In the case of `Cc1cccnc1NC(=O)c1ccc([N+](=O)[O-])o1`, the IC50 is > 500 µM (inactive).
